Assay outcomes as filed in PubChem.
Rad51 HR inh: Rad51 (human) homologous recombination inhibition | Q06609 | hRad51 DNA strand exchange, fluorescence dequenching | inhibition, % at 10 µM | 200,000 tested, 0.085% active;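 active = inhibition above 40% at the single screening dose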
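System: hRad51 filaments on single-stranded DNA; reagent: Fluorescein- and BHQ1-tagged 47-mer duplex; compound dosing: one concentration, 10 µM final; timing: filaments 15 min 37 °C, then compound 30 min; measured by: fluorescein emission 520 nm, excitation 485 nm; benchmarks: per-plate controls and blanks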
CHT allo act: allosteric activators of human choline transporter CHT; Q9GZV3; CHT-expressing cells, membrane potential dye, choline EC20; hits give high values; LV-AA mutant CHT in HEK293 cells; AID 488977; B-score at 10 µM; 310,000 tested, 0.49% active;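 active = initial fluorescence not abnormally high and integrated response B-score, plate-corrected, over 3 SD above library mean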
Cl transport mod: KCC2 (human) Cl- transport modulation; Q9H2X9; KCC2 cells, thallium flux FluoZin-2 fluorescence; B-score of Tl+ flux slope (higher = more flux/activation; lower = inhibition) at 10 µM; 190,000 tested, 2.2% active; AID 1456;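 active = thallium flux slope and its plate-corrected score both differing from the plate sample mean at a set confidence after two filtering rounds, in either direction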;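 also: slope of fluorescence scaled to starting intensity during 10 to 20 s after thallium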
Target sequence (Q9H2X9 whole entry, looked up): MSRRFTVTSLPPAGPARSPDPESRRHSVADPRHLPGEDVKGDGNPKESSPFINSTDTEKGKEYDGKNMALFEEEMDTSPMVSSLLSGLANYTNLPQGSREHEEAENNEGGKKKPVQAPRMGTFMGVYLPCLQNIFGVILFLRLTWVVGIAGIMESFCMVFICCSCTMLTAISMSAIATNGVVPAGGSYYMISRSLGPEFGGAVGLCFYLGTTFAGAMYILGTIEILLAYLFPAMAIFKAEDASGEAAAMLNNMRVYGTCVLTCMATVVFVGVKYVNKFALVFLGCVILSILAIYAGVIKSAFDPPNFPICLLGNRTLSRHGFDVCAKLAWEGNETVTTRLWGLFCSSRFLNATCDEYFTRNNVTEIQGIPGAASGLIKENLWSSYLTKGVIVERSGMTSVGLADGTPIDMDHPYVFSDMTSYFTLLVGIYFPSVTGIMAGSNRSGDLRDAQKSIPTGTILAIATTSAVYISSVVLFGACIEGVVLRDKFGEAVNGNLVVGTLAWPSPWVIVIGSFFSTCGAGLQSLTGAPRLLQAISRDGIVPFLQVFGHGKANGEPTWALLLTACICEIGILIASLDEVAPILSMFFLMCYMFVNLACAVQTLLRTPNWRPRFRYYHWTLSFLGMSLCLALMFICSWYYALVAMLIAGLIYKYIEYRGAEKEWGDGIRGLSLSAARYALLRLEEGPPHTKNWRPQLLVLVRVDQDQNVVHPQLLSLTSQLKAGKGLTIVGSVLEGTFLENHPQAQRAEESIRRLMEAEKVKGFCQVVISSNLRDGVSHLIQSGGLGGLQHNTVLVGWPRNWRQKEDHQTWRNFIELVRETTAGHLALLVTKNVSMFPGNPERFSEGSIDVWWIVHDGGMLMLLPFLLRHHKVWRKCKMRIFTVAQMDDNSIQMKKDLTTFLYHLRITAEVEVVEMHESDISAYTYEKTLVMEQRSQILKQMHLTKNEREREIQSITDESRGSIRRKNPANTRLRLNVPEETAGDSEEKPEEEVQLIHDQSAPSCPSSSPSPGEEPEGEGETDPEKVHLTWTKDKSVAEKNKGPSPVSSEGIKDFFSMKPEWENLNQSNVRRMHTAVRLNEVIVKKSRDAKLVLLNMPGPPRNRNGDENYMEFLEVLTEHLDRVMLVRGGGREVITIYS
CHT inh: human CHT choline transport inhibition; CHT-expressing cells, membrane potential dye, choline response; hits give low values; AID 488975; Q9GZV3; B-score at 10 µM; 310,000 tested, 0.86% active;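 active = B-score over 3 SD under the library average, and starting fluorescence ratio not unusually high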;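 also: choline stimulus applied at its EC90 after an EC20 pre-addition; B-score computed on integrated fluorescence ratio after choline addition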
KCC2 sec1: confirmation of human KCC2 transport modulators. shares compounds with Cl transport mod. HEK293-KCC2, thallium flux, FluoZin2 fluorescence; hits give high values. normalised thallium flux (F/F0 slope) at 10 µM. 3,700 tested, 15% active;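 active = thallium flux slope above the same plate's solvent-only control mean plus 3 SD; inconclusive = the two replicate wells disagree; inactive = no significant difference from solvent-only control wells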
KCC2 bumet counter: thallium flux despite bumetanide block in KCC2 cells, secondary assay 3; 3,700 tested, 49% active; normalized thallium flux at 10 µM; shares compounds with Cl transport mod; AID 1714; HEK293-KCC2 + bumetanide/ouabain, thallium flux FluoZin2; hits give high values;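 active = thallium entry rate above the same plate's blocked-transporter control wells by more than 3 SD; inconclusive = the two repeat wells disagree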;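 also: raw slope of fluorescence over initial fluorescence between 10 and 20 s after thallium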
KCC2 sec2: confirmation of human KCC2 transport modulators; normalized thallium flux at 10 µM; HEK293-KCC2, thallium flux FluoZin2 fluorescence; actives lie on both sides; F/F0 rise rate, 10–20 s post-thallium; shares compounds with Cl transport mod; 3,700 tested, 23% active;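 active = thallium flux slope more than 3 SD above or below the plate's solvent-only control mean, mostly below; inconclusive = the two repeat wells disagreed; inactive = no significant shift from solvent-only controls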
HEK293 Tl flux: counter-screen for KCC2 modulators: effect in parental HEK293 cells | shares compounds with Cl transport mod | thallium flux rate (normalised fluorescence) at 10 µM | 3,700 tested, 46% active | thallium flux FluoZin2, ouabain; baseline-ratio fluorescence slope, 10–20 s after thallium;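 active = thallium flux rate significantly above the same plate's solvent-only control wells, beyond their mean plus 3 SD; inconclusive = the two replicate wells gave conflicting results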
KCC2 retest ouab: modulates human KCC2 on retest with ouabain; HEK293-KCC2, thallium flux FluoZin2 fluorescence; bidirectional: low = inhibitor, high = activator; raw Tl+ flux slope (below DMSO = inhibition, above = activation) at 10 µM; 3,700 tested, 48% active; shares compounds with Cl transport mod; AID 1717;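 active = thallium flux slope beyond 3 SD from same-plate DMSO control mean in most replicates, usually higher, sometimes lower; inconclusive = repeat tests gave conflicting results; inactive = no significant difference from controls in most replicates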;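 also: slope of initial-normalized fluorescence between seconds 10 and 20 after thallium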
HEK293 Tl flux2: acts in parental HEK cells, second KCC2 counter-screen. shares compounds with Cl transport mod. HEK293 parental, thallium flux FluoZin-2 fluorescence slope. thallium flux slope at 10 µM. 3,700 tested, 33% active. AID 1718;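 active = thallium flux slope above the same plate's solvent-control mean plus 3 SD in both duplicate wells; inconclusive = duplicate wells that disagreed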;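 also: run without ouabain in cells lacking the KCC2 cotransporter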
Large screens that a line does not name were inactive (follow-up assays come after a bar, where shown). The list is not random: actives were taken first. Their share in the collection is about 2.6%.

O=C(NCc1ccco1)/C(=C/c1ccc([N+](=O)[O-])cc1)NC(=O)c1ccco1	none (no result: Rad51 HR inh, Cl transport mod)
O=C(/C=N/NC(=O)c1ccc(Cl)cc1Cl)c1ccccc1	Cl transport mod 91 | KCC2 sec1 inactive | KCC2 bumet counter 0.1 | KCC2 sec2 0.062 | HEK293 Tl flux 0.048 | KCC2 retest ouab 0.076 | HEK293 Tl flux2 0.039
Cc1ccc(N2C(=O)c3cccc([N+](=O)[O-])c3C2=O)cc1C	none
CCC1=NN2C(=N)/C(=C/c3ccc(OS(=O)(=O)c4ccc(C)cc4)c(OC)c3)C(=O)N=C2S1	none (no result: Rad51 HR inh, Cl transport mod)
Cc1ccc(N=Nc2c(C)[nH]n(C(N)=S)c2=O)cc1C	Cl transport mod 16 | KCC2 sec1 inactive | KCC2 bumet counter 0.067 | KCC2 sec2 inactive | HEK293 Tl flux 0.021 | KCC2 retest ouab 0.06 | HEK293 Tl flux2 inactive
C/C(=N\NC(=O)c1nc2ccccn2c1C)c1cc2ccccc2o1	Cl transport mod 15.7 | KCC2 sec1 inactive | KCC2 bumet counter 0.0654 | KCC2 sec2 0.0471 | HEK293 Tl flux 0.0358 | KCC2 retest ouab 0.0499 | HEK293 Tl flux2 0.0391
O=[N+]([O-])c1ccc(N2CCCC2)nc1	none
COc1ccc(CN2CCN(CCC(C)C)C(CCO)C2)cc1Cn1cccn1 (stereo not drawn)	none
C=CCOc1ccc(/C=C/C(=O)OCC(=O)NCCCc2ccccc2)cc1	none (no result: Rad51 HR inh, Cl transport mod)
COc1ccccc1OC(=O)c1cc(Cl)nc2ccccc12	none (no result: Cl transport mod)
S=c1[nH]nc(COc2ccccc2)n1/N=C/C=C/c1ccccc1	Cl transport mod 12.3 | KCC2 sec1 0.0135 | KCC2 bumet counter 0.139 | KCC2 sec2 inactive | HEK293 Tl flux 0.0209 | KCC2 retest ouab 0.0563 | HEK293 Tl flux2 inconclusive
Cc1[nH]n(C(N)=S)c(=O)c1N=Nc1cc(-c2ccc(Br)cc2)[nH]n1	Cl transport mod -6.9 | KCC2 sec1 inactive | KCC2 bumet counter inactive | KCC2 sec2 inactive | HEK293 Tl flux 0.0056 | KCC2 retest ouab 0.011 | HEK293 Tl flux2 inactive
COc1cccc(/C=N/NC(=O)c2c(C)nc3ccc(Br)cn23)c1O	Cl transport mod -3.4 | KCC2 sec1 inactive | KCC2 bumet counter inactive | KCC2 sec2 inactive | HEK293 Tl flux inactive | KCC2 retest ouab 0.016 | HEK293 Tl flux2 inactive
COc1cccc(C(=O)NNC(=O)c2sccc2-n2cccc2)c1	Cl transport mod 5.9 | KCC2 sec1 inactive | KCC2 bumet counter 0.012 | KCC2 sec2 inactive | HEK293 Tl flux 0.012 | KCC2 retest ouab inactive | HEK293 Tl flux2 0.014
CCCN1C=CC(=CC=C(C#N)C#N)C=C1	Cl transport mod -7.8 | KCC2 sec1 0.0021 | KCC2 bumet counter -0.0014 | KCC2 sec2 0.023 | HEK293 Tl flux inconclusive | KCC2 retest ouab 0.0066 | HEK293 Tl flux2 inconclusive
O=C1CS/C(=C\[N+](=O)[O-])N1c1ccccc1	none
COc1ccc(Cc2noc(CN(C)CCc3ccccc3)n2)cc1OC	none (no result: Rad51 HR inh)
Cc1onc(-c2ccccc2)c1C(=O)NC(=S)Nc1sc2c(c1C#N)CCC(C)C2 (stereo not drawn)	Cl transport mod 21 | KCC2 sec1 inconclusive | KCC2 bumet counter 0.058 | KCC2 sec2 inconclusive | HEK293 Tl flux 0.024 | KCC2 retest ouab 0.037 | HEK293 Tl flux2 0.025
N#C/C(=C\c1ccc(-c2ccccc2Cl)o1)C(=O)Nc1nc2ccccc2s1	Cl transport mod 6.8 | KCC2 sec1 inactive | KCC2 bumet counter 0.024 | KCC2 sec2 inactive | HEK293 Tl flux 0.032 | KCC2 retest ouab 0.029 | HEK293 Tl flux2 0.034
CC(=O)NCC1CCCN(Cc2cn(-c3ccccc3F)nc2-c2cc(C)sc2C)C1 (stereo not drawn)	none
CCO[C@@H]1OC(C(N)=O)=C[C@H](c2ccccc2)[C@H]1CCCO	none
